Data from ChEMBL document CHEMBL1909633, “Pseudoguaianolides and guaianolides from Inula hupehensis as potential anti-inflammatory agents” (J Nat Prod, 2011).

How the values were obtained:
RAW264.7 [1] = experiment: Cytotoxicity against mouse RAW264.7 cells after 24 hrs by MTT assay; format: cell-based; details: raw264.7, 24 h
Outline: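 RAW264.7 macrophages, cultured and treated alongside the LPS (1 μg/mL, 24 h) NO assay with sample pretreatment of 30 min; viability read by MTT reduction.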

RAW264.7 [2] = experiment: Antiinflammatory action in mouse RAW264.7 cells assessed as inhibition of LPS-induced nitric oxide production treated 30 mins before LPS challenge measured after 24 hrs by griess reaction; format: functional, cell-based
Outline: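 RAW264.7 macrophages seeded at 2 × 10^5 cells/well, pretreated 30 min with samples over 0.1–50.0 μM, then stimulated with LPS 1 μg/mL for 24 h. NO quantified as nitrite in culture supernatant using Griess reagent; IC50 derived.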

For `C=C1C(=O)O[C@H]2C=C(C)[C@H]3CC[C@](C)(O)[C@@H]3C[C@H]12`, the Activity (RAW264.7 [1]) was “Non-toxic” and the IC50 (RAW264.7 [2]) was 6.3 µM.
In the case of `C=C1C(=O)O[C@H]2[C@H]1[C@@H](O)C[C@@H](C)[C@@H]1C=CC(=O)[C@]12C`, the Activity (RAW264.7 [1]) is reported as “Non-toxic” and the IC50 (RAW264.7 [2]) is reported as 3.5 µM.
With `C[C@@H]1C[C@@H]2OC(=O)[C@@H](C)[C@H]2[C@H](O)[C@]2(C)C(=O)C=C[C@@H]12` the Activity (RAW264.7 [1]) was “Non-toxic” and the IC50 (RAW264.7 [2]) was 10.5 µM.
For `C=C1C(=O)O[C@H]2C[C@@H](COC(C)=O)[C@@H]3CCC(=O)[C@@]3(C)C[C@H]12`, the Activity (RAW264.7 [1]) was “Non-toxic” and the IC50 (RAW264.7 [2]) was 6.6 µM.
With `C=C1C(=O)O[C@H]2C[C@@H](C)[C@@H]3[C@H](OC)CC(=O)[C@@]3(C)[C@@H](O)[C@H]12` the Activity (RAW264.7 [1]) was “Non-toxic” and the IC50 (RAW264.7 [2]) was 5.1 µM.
`C=C1C(=O)O[C@H]2C[C@@H](C)[C@@H]3[C@H](OCC)CC(=O)[C@@]3(C)[C@@H](O)[C@H]12` was tested, and the Activity (RAW264.7 [1]) was “Non-toxic” and the IC50 (RAW264.7 [2]) was 3.8 µM.
With `C=C1C(=O)O[C@H]2C[C@@H](C)[C@@H]3[C@H](OC)CC(=O)[C@@]3(C)[C@@H](OC(C)=O)[C@H]12` the Activity (RAW264.7 [1]) was “Non-toxic” and the IC50 (RAW264.7 [2]) was 2.2 µM.
With `C=C1C(=O)O[C@H]2C[C@@H](C)[C@@H]3[C@@H](OC)CC(=O)[C@@]3(C)[C@@H](OC(C)=O)[C@H]12` the Activity (RAW264.7 [1]) was “Non-toxic” and the IC50 (RAW264.7 [2]) was 1.5 µM.
For `C[C@@H]1C[C@@H]2OC(=O)[C@H](C)[C@H]2[C@H](O)[C@]2(C)C(=O)CC[C@@H]12`, the Activity (RAW264.7 [1]) was “Non-toxic” and the IC50 (RAW264.7 [2]) was 19.8 µM.
For `C=C1C(=O)O[C@H]2C=C(C)[C@@H]3[C@@H]([C@@H](O)[C@H]12)[C@](C)(O)C[C@@H]3OC(C)=O`, the Activity (RAW264.7 [1]) was “Non-toxic” and the IC50 (RAW264.7 [2]) was 9.2 µM.
In the case of `C=C1C(=O)O[C@H]2C[C@@H](C)[C@@H]3C=CC(=O)[C@@]3(C)[C@@H](O)[C@H]12`, the Activity (RAW264.7 [1]) is reported as “Non-toxic” and the IC50 (RAW264.7 [2]) is reported as 1.1 µM.
`C=C1C(=O)O[C@H]2C=C(C)[C@H]3CC[C@@](C)(O)[C@@H]3[C@@H](OC(C)=O)[C@H]12` was tested, and the Activity (RAW264.7 [1]) was “Non-toxic” and the IC50 (RAW264.7 [2]) was 17.1 µM.
`C=C1C[C@H]2OC(=O)C(=C)[C@H]2C[C@@H]2[C@@H]1CC[C@@]2(C)O` was tested, and the Activity (RAW264.7 [1]) was “Non-toxic” and the IC50 (RAW264.7 [2]) was 8 µM.
In the case of `C=C1C(=O)O[C@H]2C[C@@H](C)[C@@H]3C=CC(=O)[C@@]3(C)C[C@H]12` [AROMATICIN], the Activity (RAW264.7 [1]) is reported as “Non-toxic” and the IC50 (RAW264.7 [2]) is reported as 8.2 µM.
For `C=C1C(=O)O[C@H]2C[C@@H](C)[C@@H]3C=CC(=O)[C@@]3(C)[C@@H](OC(C)=O)[C@H]12` [BIGELOVIN], the Activity (RAW264.7 [1]) was “Non-toxic” and the IC50 (RAW264.7 [2]) was 0.9 µM.
For `C=C1C(=O)O[C@@H]2C[C@H](C)[C@@H]3[C@@H](O)CC(=O)[C@@]3(C)C[C@H]12` [BURRODIN], the Activity (RAW264.7 [1]) was “Non-toxic” and the IC50 (RAW264.7 [2]) was 9.5 µM.
For `C=C1C(=O)O[C@H]2C[C@@H](C)[C@@H]3CCC(=O)[C@@]3(C)[C@@H](O)[C@H]12` [CARPESIOLIN], the Activity (RAW264.7 [1]) was “Non-toxic” and the IC50 (RAW264.7 [2]) was 8.4 µM.
For `C=C1C(=O)O[C@@H]2C[C@H](C)[C@@H]3CCC(=O)[C@@]3(C)C[C@H]12` [CONFERTIN], the Activity (RAW264.7 [1]) was “Non-toxic” and the IC50 (RAW264.7 [2]) was 9.8 µM.
In the case of `C=C1C(=O)O[C@H]2C[C@@H](C)[C@@H]3CCC(=O)[C@@]3(C)[C@@H](OC(C)=O)[C@H]12` [ERGOLIDE], the Activity (RAW264.7 [1]) is reported as “Non-toxic” and the IC50 (RAW264.7 [2]) is reported as 3.9 µM.
For `C=C1C(=O)O[C@H]2C[C@@H](C)[C@@H]3CCC(=O)[C@@]3(C)C[C@H]12` [GRAVEOLIDE], the Activity (RAW264.7 [1]) was “Non-toxic” and the IC50 (RAW264.7 [2]) was 9.2 µM.
`C=C1C(=O)O[C@H]2C[C@@](C)(O)C3=CC[C@](C)(O)[C@@H]3C[C@H]12` [GUAIANOLIDE] was tested, and the Activity (RAW264.7 [1]) was “Non-toxic” and the IC50 (RAW264.7 [2]) was 26.8 µM.
In the case of `C=C1C(=O)O[C@@H]2CC(C)=C3[C@@H](OC(C)=O)C[C@@](C)(O)[C@@H]3C[C@H]12` [INUCHINENOLIDE B], the Activity (RAW264.7 [1]) is reported as “Non-toxic” and the IC50 (RAW264.7 [2]) is reported as 9.9 µM.
`C=C1C(=O)O[C@H]2C[C@H](C)[C@@H]3C(OC(C)=O)CC(OC(C)=O)[C@@]3(C)[C@@H](O)[C@H]12` (some centres undefined) [INUCHINENOLIDE C] was tested, and the Activity (RAW264.7 [1]) was “Non-toxic” and the IC50 (RAW264.7 [2]) was 0.6 µM.
In the case of `C=C1C(=O)O[C@H]2CC(=C)[C@H]3CC[C@@](C)(O)[C@@H]3C[C@H]12` [INUVISCOLIDE], the Activity (RAW264.7 [1]) is reported as “Non-toxic” and the IC50 (RAW264.7 [2]) is reported as 21.9 µM.
`N=C(N)NN` [PIMAGEDINE] was tested, and the IC50 (RAW264.7 [2]) was 7.9 µM.
